Activity calls are given as the source filed them. The calls are words filed in the database; no cut-off is given here.
Columns and labels:
Histone deacetylase 1 = Histone deacetylase 1 (Homo sapiens, UniProt Q13547); test: Inhibition of HDAC1 in human MCF7 cells assessed as up-regulation of acetylated histone H3 protein level at 5 uM after 24 hrs by Western blot analysis; type: cell-based
Method in brief: (§1)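 MCF7 cells (5 × 10^6 per T75 flask) treated 24 h, harvested by trypsinization, lysed in RIPA on ice; 50 μg total protein resolved on 12% SDS-PAGE, transferred to nitrocellulose and probed for histone, acetylated histone, tubulin, acetylated tubulin, p21 and actin. Untreated cells as negative control.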

[1] = molecular target: T1, Protein deacetylase HDAC6 (Homo sapiens) (UniProt Q9UBN7); test: Inhibition of HDAC6 in human MCF7 cells assessed as change in tubulin acetylation level at 5 uM after 24 hrs by Western blot analysis; type: cell-based; method in brief: as §1
T1 sequence (whole entry): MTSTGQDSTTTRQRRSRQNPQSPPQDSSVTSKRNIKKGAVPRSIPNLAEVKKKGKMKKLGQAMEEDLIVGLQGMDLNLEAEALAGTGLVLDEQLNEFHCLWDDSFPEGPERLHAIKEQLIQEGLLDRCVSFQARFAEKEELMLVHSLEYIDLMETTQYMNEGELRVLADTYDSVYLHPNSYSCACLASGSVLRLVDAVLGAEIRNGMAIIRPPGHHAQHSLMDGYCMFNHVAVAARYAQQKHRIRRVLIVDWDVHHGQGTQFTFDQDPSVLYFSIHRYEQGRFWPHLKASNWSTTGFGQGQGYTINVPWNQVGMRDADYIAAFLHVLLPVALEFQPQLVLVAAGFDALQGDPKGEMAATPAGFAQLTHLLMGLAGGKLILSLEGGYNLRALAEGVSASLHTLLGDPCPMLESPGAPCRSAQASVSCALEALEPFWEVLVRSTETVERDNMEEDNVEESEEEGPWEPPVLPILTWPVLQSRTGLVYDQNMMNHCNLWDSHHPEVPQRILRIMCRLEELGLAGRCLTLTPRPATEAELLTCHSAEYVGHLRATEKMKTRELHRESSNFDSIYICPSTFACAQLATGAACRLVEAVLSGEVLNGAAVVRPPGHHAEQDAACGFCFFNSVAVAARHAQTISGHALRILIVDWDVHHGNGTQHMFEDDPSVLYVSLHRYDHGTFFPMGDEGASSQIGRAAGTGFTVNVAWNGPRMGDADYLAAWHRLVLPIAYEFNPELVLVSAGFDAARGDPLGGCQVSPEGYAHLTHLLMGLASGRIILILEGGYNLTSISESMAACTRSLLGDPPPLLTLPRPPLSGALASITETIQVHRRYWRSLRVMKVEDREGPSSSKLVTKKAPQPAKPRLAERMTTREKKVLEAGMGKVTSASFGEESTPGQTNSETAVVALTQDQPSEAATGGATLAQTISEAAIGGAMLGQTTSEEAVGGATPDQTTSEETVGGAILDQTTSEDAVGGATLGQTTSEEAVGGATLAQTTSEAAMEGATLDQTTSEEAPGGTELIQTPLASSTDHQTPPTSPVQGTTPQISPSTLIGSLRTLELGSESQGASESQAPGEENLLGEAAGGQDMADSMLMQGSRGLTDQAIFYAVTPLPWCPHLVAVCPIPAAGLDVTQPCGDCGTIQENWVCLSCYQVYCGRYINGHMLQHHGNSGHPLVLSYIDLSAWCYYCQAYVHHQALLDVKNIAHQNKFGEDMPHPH

MCF7 [2] = test: Growth inhibition of human MCF7 cells after 96 hrs by sulphorhodamine B assay; type: functional; settings: MCF7, 96 h
Method in brief: (§2)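 SRB growth assay; MCF7 and WI38 seeded 4000 cells/well, A549 2000 cells/well, attached overnight, then exposed to freshly made drug solutions (0.1 to 50 μM) for 96 h. Fixed with cold 10% TCA, stained with 0.4% SRB; absorbance at 540 nm as percent of untreated control, IC50 from mean absorbance.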

[3] = Growth inhibition of human WI38 cells after 96 hrs by sulphorhodamine B assay; type: cell-based; settings: WI-38 cells; method in brief: as §2
Bacteria [4] = test: Inhibition of bacterial DNA cytosine-C5 methyltransferase, M.SssI at 50 uM
Method in brief: (§3)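 One unit M.SssI with 1 μg bacteriophage λ DNA in NEBuffer2 (pH 7.9, 1 mM DTT) plus 160 μM SAM, ±inhibitor, 2 h at 37 °C; heat-inactivated 65 °C 20 min. Methylation read by BstUI digestion (10 units, 1 h 60 °C) and 1.5% agarose gel electrophoresis; run four times with positive and negative controls.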

MCF7 [5] = test: Inhibition of Class 1 histone deacetylase in human MCF7 cells assessed as up-regulation of p21 protein level at 5 uM after 24 hrs by Western blot analysis; type: cell-based; method in brief: as §1
[6] = Inhibition of HDAC in cell extract based assay
A549 = test: Growth inhibition of human A549 cells after 96 hrs by sulphorhodamine B assay; type: functional; settings: A549, 96 h; method in brief: as §2
Bacteria [7] = test: Inhibition of bacterial DNA cytosine-C5 methyltransferase, M.SssI at 5 uM; method in brief: as §3
[8] = molecular target: DNA (cytosine-5)-methyltransferase 1 (Homo sapiens, UniProt P26358); test: Inhibition of semi-purified DNMT1
Sequence of DNA (cytosine-5)-methyltransferase 1 (P26358 whole entry): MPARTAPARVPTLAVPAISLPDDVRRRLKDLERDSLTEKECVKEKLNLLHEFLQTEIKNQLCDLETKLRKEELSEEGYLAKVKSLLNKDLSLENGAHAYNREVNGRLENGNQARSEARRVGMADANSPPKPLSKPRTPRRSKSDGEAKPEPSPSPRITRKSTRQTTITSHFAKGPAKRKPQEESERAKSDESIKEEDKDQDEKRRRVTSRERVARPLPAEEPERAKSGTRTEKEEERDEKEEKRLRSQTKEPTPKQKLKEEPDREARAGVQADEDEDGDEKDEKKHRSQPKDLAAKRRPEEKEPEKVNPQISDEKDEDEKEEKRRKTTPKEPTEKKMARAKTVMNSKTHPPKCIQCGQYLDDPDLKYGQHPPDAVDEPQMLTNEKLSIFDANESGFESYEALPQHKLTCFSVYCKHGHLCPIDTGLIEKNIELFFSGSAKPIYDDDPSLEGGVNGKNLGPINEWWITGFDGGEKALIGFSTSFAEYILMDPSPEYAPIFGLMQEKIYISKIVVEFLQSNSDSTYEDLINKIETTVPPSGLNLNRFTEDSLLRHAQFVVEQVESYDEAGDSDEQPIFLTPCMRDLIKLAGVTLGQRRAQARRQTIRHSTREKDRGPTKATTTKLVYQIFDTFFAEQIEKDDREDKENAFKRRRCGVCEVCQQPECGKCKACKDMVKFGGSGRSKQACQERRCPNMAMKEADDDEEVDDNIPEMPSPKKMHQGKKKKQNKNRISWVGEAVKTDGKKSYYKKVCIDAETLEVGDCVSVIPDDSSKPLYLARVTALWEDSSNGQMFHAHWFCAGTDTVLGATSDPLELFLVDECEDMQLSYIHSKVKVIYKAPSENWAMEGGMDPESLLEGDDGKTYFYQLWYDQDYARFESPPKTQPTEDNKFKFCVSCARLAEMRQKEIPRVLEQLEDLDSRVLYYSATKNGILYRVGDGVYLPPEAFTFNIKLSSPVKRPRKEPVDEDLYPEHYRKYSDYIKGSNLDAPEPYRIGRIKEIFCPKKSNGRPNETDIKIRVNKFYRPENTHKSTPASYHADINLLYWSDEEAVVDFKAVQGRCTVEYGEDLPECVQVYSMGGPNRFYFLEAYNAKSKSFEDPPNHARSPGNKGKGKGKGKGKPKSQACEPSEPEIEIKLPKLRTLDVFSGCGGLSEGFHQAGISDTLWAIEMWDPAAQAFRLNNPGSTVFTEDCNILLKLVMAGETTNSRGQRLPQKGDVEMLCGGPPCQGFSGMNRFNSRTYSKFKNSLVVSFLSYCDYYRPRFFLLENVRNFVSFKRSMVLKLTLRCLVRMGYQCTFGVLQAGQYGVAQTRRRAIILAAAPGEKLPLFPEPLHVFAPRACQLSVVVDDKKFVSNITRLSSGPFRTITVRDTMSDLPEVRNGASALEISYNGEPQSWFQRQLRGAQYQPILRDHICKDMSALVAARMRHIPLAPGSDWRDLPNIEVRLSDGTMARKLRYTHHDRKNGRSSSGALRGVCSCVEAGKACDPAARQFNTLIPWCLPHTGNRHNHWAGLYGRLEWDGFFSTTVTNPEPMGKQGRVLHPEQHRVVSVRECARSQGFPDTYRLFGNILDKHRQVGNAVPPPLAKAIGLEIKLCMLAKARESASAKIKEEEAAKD

Sequence of Histone deacetylase 1 (Q13547 whole entry): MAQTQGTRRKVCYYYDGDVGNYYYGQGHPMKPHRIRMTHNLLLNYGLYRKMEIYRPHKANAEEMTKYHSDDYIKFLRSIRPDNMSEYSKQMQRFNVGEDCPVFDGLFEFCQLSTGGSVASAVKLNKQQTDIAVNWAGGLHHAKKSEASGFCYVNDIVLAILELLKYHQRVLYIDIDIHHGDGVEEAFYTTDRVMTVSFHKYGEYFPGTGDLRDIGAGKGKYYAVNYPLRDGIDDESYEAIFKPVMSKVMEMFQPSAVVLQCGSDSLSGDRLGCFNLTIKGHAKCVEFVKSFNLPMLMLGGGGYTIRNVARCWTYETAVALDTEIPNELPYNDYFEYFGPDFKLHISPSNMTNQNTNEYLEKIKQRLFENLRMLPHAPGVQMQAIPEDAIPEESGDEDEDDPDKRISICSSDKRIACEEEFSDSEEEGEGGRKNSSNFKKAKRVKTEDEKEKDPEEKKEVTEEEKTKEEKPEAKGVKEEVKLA

In the case of O=C(NCCSSCCNC(=O)/C(Cc1ccc(O)c(Br)c1)=N/O)/C(Cc1ccc(O)c(Br)c1)=N/O [PSAMMAPLIN A], the inhibition (Histone deacetylase 1) is reported as “Active”, the inhibition [1] is reported as “inactive” and the GI50 (MCF7 [2]) is reported as 1270 nM. For the same compound, the GI50 at 96 h [3] was 3440 nM, the inhibition (Bacteria [4]) was “Active” and the inhibition (MCF7 [5]) was “Active”. For the same compound, the IC50 [6] was 4.2 nM, the GI50 (A549) was 7500 nM and the inhibition (Bacteria [7]) was “Active”. It also gave an IC50 [8] of 18.6 nM.

From ChEMBL document CHEMBL2046381, “Defining the mechanism of action and enzymatic selectivity of psammaplin A against its epigenetic targets” (J Med Chem, 2012)
